The results in this text go back to ChEMBL document CHEMBL4004806, “Cyclocurcumin, an Antivasoconstrictive Constituent of Curcuma longa (Turmeric)” (J Nat Prod, 2017).

Some results are limits rather than exact numbers.

The target of data set [1] is T1, Voltage-gated L-type calcium channel (Rattus norvegicus, UniProt P22002+Q02485+P27732). The data set can be described thus: Inhibition of 60 mM K+ activated L-type calcium channel-mediated vasoconstriction in Sprague-Dawley rat aortic rings preincubated followed by 60 mM K+ addition. Put shortly: (§1)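 Rat aortic rings in organ baths of Krebs-Ringer (pH 7.4, 95% O2/5% CO2, 37 °C) pretreated with compound. Contraction was then started by cumulative phenylephrine, serotonin or 60 mM K+. Isometric tension recorded by force transducer and expressed as percent of a prior 90 mM K+ contraction. Mean ± SEM, ≥3 independent experiments, ANOVA/Duncan or t test.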

The test system of data set [2] is Aorta. The data set can be described thus: Cytotoxicity against Sprague-Dawley rat aortic rings assessed as non-specific tissue damage at 5 to 25 uM after 30 mins by LDH release assay. The data set is classed as tissue-based. Conditions: 0.5 h; call rule not given here. Put shortly:
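Aortic rings exposed to compound for 30 min, then medium aliquots collected. Aliquot incubated in Tris-EDTA-NADH buffer (0.17 mM β-NADH, pH 7.4) for 10 min at 37 °C. Prewarmed 14 mM pyruvate added, and the fall in A340 was followed for 1 min as LDH activity. Mean ± SEM, ≥3 independent experiments.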
For orientation: Release of lactate dehydrogenase indicates damage to the cell membrane.

Data set [3] deals with T1, Voltage-gated L-type calcium channel. The data set can be described thus: Inhibition of L-type calcium channel in Sprague-Dawley rat aortic rings assessed as reduction in phenylephrine-induced vasoconstriction at 25 uM preincubated with aortic rings followed by phenylephrine addition. The method in brief: as §1
Data set [4] has the same target. Description: Inhibition of L-type calcium channel in Sprague-Dawley rat aortic rings assessed as reduction in phenylephrine-induced vasoconstriction preincubated with aortic rings followed by phenylephrine addition. Put shortly: as §1
Data set [5] has the same target. The data set can be described thus: Inhibition of L-type calcium channel in Sprague-Dawley rat aortic rings assessed as reduction in 5-HT-induced vasoconstriction at 5 to 25 uM preincubated with aortic rings followed by 5-HT addition. Put shortly:
as §1

Data set [6] shares this target. The data set can be described thus: Inhibition of L-type calcium channel in endothelium-denuded Sprague-Dawley rat aortic rings assessed as reduction in 5-HT-induced vasoconstriction at 5 to 25 uM preincubated with aortic rings followed by 5-HT addition. Put shortly: as §1
Data set [7] has the same target. Description: Inhibition of L-type calcium channel in Sprague-Dawley rat primary VSMC assessed as reduction in 5-HT-induced MLC phosphorylation preincubated for 30 mins followed by 5-HT addition measured after 10 mins by Western blot method. Put shortly:
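Primary VSMCs were released from rat aorta with collagenase and elastase. Cells pretreated with compound for 30 min, then stimulated with 10−5 M serotonin for 10 min. Lysed in RIPA with protease/phosphatase inhibitors, and pMLC and total MLC detected by SDS-PAGE Western blot with chemiluminescent imaging. Mean ± SEM, ≥3 experiments.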

For data set [8] the target is unchanged. Description: Inhibition of L-type calcium channel in Sprague-Dawley rat primary VSMC assessed as reduction in 5-HT-induced calcium influx preincubated for 30 mins followed by 5-HT addition by Fura-2-AM dye based confocal microscopic method. Put shortly:
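Enzymatically isolated rat aortic VSMCs on coverslips pretreated with compound for 30 min. Cells loaded 60 min with 1 μM fura-2/AM in PSS (pH 7.4) with 1% BSA, then superfused with PSS at 2 mL/min at 33 °C. Serotonin-evoked calcium rise imaged by 40× oil-objective fluorescence microscopy. Mean ± SEM, ≥3 experiments.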

The target is the same in data set [9]. Description: Inhibition of L-type calcium channel in Sprague-Dawley rat aortic rings assessed as reduction in Bay K8644-induced vasoconstriction preincubated with aortic rings followed by Bay K8644 addition. The method in brief: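 Aortic rings in organ baths (37 °C, 95% O2/5% CO2) pretreated with compound. Contraction was elicited by Bay K8644 (10−6 M) in 15 mM K+ buffer, pH 7.4, containing 0.026 mM EDTA. Tension expressed as percent of a prior 90 mM K+ response. Mean ± SEM, ≥3 independent experiments.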

The target is the same in data set [10]. The data set can be described thus: Reversible inhibition of 5-HT activated L-type calcium channel-mediated vasoconstriction in Sprague-Dawley rat aortic rings at 25 uM preincubated with aortic rings followed by 5-HT addition and subsequent compound wash out measured after 4 hrs. Put shortly: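 Organ-bath aortic rings (Krebs-Ringer, 37 °C) treated with compound, and a 5-HT contraction recorded. Buffer was washed out and the 5-HT contraction measured again 4 h later. Tension expressed relative to a 90 mM K+ response. Mean ± SEM, ≥3 independent experiments.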

Data set [11] concerns Aorta. The data set can be described thus: Cytotoxicity against Sprague-Dawley rat aortic rings assessed as non-specific tissue damage after 24 hrs by TUNEL assay. Type of data set: tissue-based. The method in brief: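 Aortic rings kept in MEM with 100 U/mL penicillin and 100 μg/mL streptomycin, exposed to compound or vehicle for 24 h at 37 °C in 95% air/5% CO2. Sections quenched with 0.3% H2O2, digested with 20 μg/mL Proteinase K, TdT-labelled with digoxigenin-dUTP for 1 h at 37 °C. Detection by HRP anti-digoxigenin (30 min, room temperature) and DAB, hematoxylin counterstain. Mean ± SEM, ≥3 independent experiments.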

Data set [12] deals with T1, Voltage-gated L-type calcium channel. The data set can be described thus: Irreversible inhibition of 5-HT activated L-type calcium channel-mediated vasoconstriction in Sprague-Dawley rat aortic rings at 15 uM preincubated with aortic rings followed by 5-HT addition and subsequent compound wash out measured after 4 hrs. The method in brief:
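Rat aortic rings in organ baths of Krebs-Ringer solution (pH 7.4, 37 °C, gassed with 95% O2/5% CO2). Rings were pretreated with compound, then contracted with 5-HT (reading I). Buffer was washed out, and 5-HT contraction was re-measured 4 h later (reading II). Isometric tension was recorded and expressed as percent of the 90 mM K+ contraction. Mean ± SEM, ≥3 independent experiments.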

The term IC50 denotes the concentration needed to halve the response being measured. Usually pA2 stands for a measure of antagonist potency on a negative log scale.

On to `COc1cc(/C=C/C2=CC(=O)CC(c3ccc(O)c(OC)c3)O2)ccc1O` (configuration not stated), for which the values for the IC50 in data set [1], in [4] and in data set [9] were 18.5 µM, 14.9 µM and 13.5 µM, respectively. Moreover, the “inhibition (INH)” value is listed as “Dose-dependent effect” in data set [1] (rat); “Active” in data set [3]; “Dose-dependent effect” in [4] (rat); “Active” in data set [5]; “Active” in [6]; “Active” in data set [7]. Also, the “inhibition (INH)” value in data set [8] is listed as “Dose-dependent effect”; in data set [10], “Active”. Moreover, the Activity entry in the data set with Aorta [2] and in the data set with Aorta [11] was “Non-Toxic” in each case. Further, in [4], the pA2 is 5.2.
For `COc1cc(/C=C/C(=O)CC(=O)/C=C/c2ccc(O)c(OC)c2)ccc1O` [CURCUMIN], the half-maximal inhibitory concentration (IC50) in data set [4] was > 100 µM.
Regarding `COc1cc(/C=C/C(=O)CC(=O)/C=C/c2ccc(O)cc2)ccc1O`, the “inhibition (INH)” value in [3] is “Active”.
On to `C[As](O)O`, for which the “inhibition (INH)” value in data set [12] is recorded as “Active”.
